Source: PubChem BioAssay (several laboratories)
MBD2 inh – MBD2-methylated oligo binding inhibition. Q9UBB5. TR-FRET, MBD2 binding to methylated oligonucleotide. inhibition, % at 4.4 µM. 0.31% of 370,000 active. AID 686964; in the data active means inhibition above about 13%
Rin1 Abl inh – inhibitors of human Rin1-Abl protein interaction. 0.4% of 360,000 active. inhibition, % at 7.35 µM. P00519+Q13671. TR-FRET Rin1/Abl binding, biochemical; in the data active means inhibition above about 5%, passing the limit was not always enough
Target sequence (P00519 whole entry, looked up): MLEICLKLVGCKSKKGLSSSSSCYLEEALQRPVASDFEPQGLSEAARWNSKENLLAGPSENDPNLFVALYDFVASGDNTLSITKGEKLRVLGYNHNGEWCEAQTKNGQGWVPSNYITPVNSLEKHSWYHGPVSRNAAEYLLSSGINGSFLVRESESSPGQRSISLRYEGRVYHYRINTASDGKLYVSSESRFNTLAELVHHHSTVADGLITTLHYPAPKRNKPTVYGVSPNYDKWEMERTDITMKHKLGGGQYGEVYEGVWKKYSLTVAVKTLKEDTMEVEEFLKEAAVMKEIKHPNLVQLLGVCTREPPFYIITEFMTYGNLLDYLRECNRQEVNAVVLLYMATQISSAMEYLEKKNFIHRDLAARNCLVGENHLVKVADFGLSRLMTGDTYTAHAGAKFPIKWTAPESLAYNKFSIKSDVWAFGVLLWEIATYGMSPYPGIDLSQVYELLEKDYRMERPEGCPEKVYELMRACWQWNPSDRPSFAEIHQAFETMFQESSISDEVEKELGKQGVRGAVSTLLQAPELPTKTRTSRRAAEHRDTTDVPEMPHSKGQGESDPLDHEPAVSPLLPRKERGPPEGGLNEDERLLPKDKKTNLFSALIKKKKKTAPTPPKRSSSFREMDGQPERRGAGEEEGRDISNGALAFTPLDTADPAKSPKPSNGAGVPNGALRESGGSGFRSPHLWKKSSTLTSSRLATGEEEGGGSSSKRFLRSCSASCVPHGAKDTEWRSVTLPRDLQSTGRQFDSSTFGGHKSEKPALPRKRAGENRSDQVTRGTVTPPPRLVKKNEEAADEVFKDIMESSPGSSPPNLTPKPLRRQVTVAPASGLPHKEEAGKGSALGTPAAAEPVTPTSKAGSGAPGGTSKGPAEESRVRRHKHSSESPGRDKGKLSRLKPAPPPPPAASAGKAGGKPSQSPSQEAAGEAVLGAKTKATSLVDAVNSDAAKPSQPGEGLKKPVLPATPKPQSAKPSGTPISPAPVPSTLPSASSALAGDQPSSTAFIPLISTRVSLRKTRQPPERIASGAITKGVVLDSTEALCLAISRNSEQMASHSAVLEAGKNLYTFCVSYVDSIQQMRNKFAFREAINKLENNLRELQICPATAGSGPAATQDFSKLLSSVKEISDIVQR
Target sequence (Q13671 whole entry, looked up): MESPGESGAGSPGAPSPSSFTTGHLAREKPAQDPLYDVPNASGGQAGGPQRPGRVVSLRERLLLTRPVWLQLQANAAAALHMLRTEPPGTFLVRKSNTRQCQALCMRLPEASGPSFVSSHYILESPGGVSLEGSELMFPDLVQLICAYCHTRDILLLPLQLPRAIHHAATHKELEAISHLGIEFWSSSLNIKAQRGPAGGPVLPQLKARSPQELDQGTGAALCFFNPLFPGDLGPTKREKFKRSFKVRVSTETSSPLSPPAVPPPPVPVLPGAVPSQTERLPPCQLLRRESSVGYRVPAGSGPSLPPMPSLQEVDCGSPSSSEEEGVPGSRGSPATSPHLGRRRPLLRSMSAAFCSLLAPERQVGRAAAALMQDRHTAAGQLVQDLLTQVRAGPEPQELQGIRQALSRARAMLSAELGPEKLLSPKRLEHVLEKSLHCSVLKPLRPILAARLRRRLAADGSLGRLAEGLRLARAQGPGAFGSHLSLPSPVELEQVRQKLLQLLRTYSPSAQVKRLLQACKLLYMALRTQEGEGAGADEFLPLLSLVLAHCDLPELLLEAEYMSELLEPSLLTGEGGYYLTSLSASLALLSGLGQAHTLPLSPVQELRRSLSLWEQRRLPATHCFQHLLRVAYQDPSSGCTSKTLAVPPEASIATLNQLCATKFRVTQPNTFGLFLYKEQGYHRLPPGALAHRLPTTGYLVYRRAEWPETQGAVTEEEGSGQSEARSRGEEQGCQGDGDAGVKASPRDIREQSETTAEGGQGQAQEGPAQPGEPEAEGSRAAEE
ABHD5-PLIN5 inh – inhibitors of human ABHD5-perilipin-5 interaction | Q00G26+Q8WTS1 | Split G. princeps luciferase complementation, luminescence, 4 h | inhibition, % at 4 µM | 0.78% of 360,000 active;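 active means inhibition above the mean inhibition across every tested compound plus 3 SD, cut at about 22% in these data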;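 further: 0% = DMSO only wells and the 100% control is not disclosed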
Beta2AR agonist – human beta-2 adrenergic receptor agonism by FAP. P07550. Am2.2-beta2AR cells, FAP receptor internalization, flow cytometry. response, % (concentration not given with the values). 0.43% of 340,000 active. AID 504454;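 active means response above a set limit, near 3 SD of response in nonfluorescent compounds, cut at about 42% in these data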
Arrestin-AP2 inh – inhibitors of human beta-arrestin and AP2 interaction; FITC-arrestin peptide / GST-AP2 beads, flow cytometry; AP2 beta2 appendage carries R879A mutation; inhibition, % at 10 µM; 0.31% of 340,000 active;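 active means inhibition above a set limit, near 3 SD of compounds lacking own fluorescence, cut at about 54% in these data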;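 further: plate controls were DMSO wells for no effect and 5 µM unlabelled arrestin peptide for full effect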
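Assay system: GST-AP2 R879A bound to glutathione beads, E. coli-expressed; Medium: PBS with 0.05% Tween 20 and 0.1% BSA; Also added: fluorescein-tagged arrestin peptide at 50 nM final; Timing: 12 min plus 1 h, RT; Measured by: flow cytometry, FL1 (488/535 nm); Evaluation: percent drop in bead-associated FITC signal.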
UHRF1 binding – human UHRF1 methylated DNA binding inhibitors | Q96T88 | 0.75% of 370,000 active | UHRF1 binding to methylated oligo, TR-FRET | inhibition, % at 4.4 µM; in the data active means inhibition above about 21%;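 further: UHRF1 SRA domain binding a hemimethylated CpG hairpin DNA probe; 0% = median of test compound wells and 100% = reference inhibitor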
Arr AP2 CP1 – blocks beta-arrestin peptide binding to human AP2; shares compounds with Arrestin-AP2 inh; GST-AP2 beads, FITC arrestin peptide binding, flow cytometry; GST-fused beta2-adaptin appendage, R879A mutant; inhibition, % at 10 µM; 2% of 1,300 active; AID 504908;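 active means inhibition above a set limit, roughly 3 SD of non-fluorescent compound noise, cut at about 38% in these data; inactive means inhibition at or below that limit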;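 further: loss of bead fluorescence from 50 nM FITC arrestin peptide bound to appendage; 0% = negative control wells and 100% = excess unlabelled arrestin peptide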
GST-FITC bead – disrupts GST binding to glutathione beads, arrestin-AP2 artifact; 2% of 1,300 active; AID 588338; inhibition, % at 10 µM; shares compounds with Arrestin-AP2 inh; GST-fluorescein binding to GSH beads, fluorescence, counter-screen;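 active means inhibition above 50%, about 3 SD of the inhibition seen with non-fluorescent compounds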;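 further: fluorescein maleimide labelled GST captured on 4 micron glutathione beads; higher means more loss of bead fluorescence from quenching or blocked binding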
Numbers without * were called inactive; . = not tested or not shown. Most compounds without a hit are left out; they make up all but 2.5% or so of the library.

SMILES	MBD2 inh	Rin1 Abl inh	ABHD5-PLIN5 inh	Beta2AR agonist	Arrestin-AP2 inh	UHRF1 binding	Arr AP2 CP1	GST-FITC bead
C[C@@H]1ON(C)[C@H]2C[C@H]3c4cc(-c5cc6ccccc6o5)ccc4CCN3C[C@@H]12	-6.7	.	.	.	.	-5.9	.	.
COc1ccc(-c2nc(-c3ccccn3)ncc2S(C)(=O)=O)cc1	3.0	0.4	-4.6	2.0	2.9	-0.7	.	.
CN(C)S(=O)(=O)c1ccc(Cl)c(NC(=O)COC(=O)CN2C(=O)NC(C)(C)C2=O)c1	-4.3	-4.7	4.2	-5.7	29.9	-3.8	.	.
CCc1ccccc1NC(=O)Nc1cccn(Cc2ccc(F)cc2)c1=O	-3.2	2.4	-3.1	1.4	58.2*	-2.5	-4.8	-12.2
CSc1ccc(Cl)c(C(=O)NCc2ccco2)c1	0.3	-3.2	8.7	9.3	-1.9	-0.8	.	.
CC(C)C[C@@H]1COc2cc(Br)ccc2S(=O)(=O)N1Cc1cn(CCC2OCCO2)nn1	-1.1	.	.	.	.	0.9	.	.
NC(=O)[C@@H]1CCCN1Cc1c(C(=O)N2CCN(C3CCCCC3)CC2)nc2ccccn12	3.6	2.5	5.6	3.3	54.5*	1.7	2.1	1.4
COc1ccc(-c2cc3ccccc3oc2=O)cc1	-5.2	-2.3	-10.3	-4.6	14.3	-2.0	.	.
CCOc1ccc(S(=O)(=O)NC2CCCCCC2)cc1	2.3	-4.7	2.1	2.1	56.7*	1.1	-3.4	1.4
COc1ccc(Sc2nnc(-c3ccccc3)cc2C#N)cc1	1.1	1.5	9.9	-2.1	4.2	1.1	.	.
O=C(COC(=O)c1ccc(Sc2ncn[nH]2)c([N+](=O)[O-])c1)Nc1ccc(Cl)cc1	-4.0	.	.	.	.	1.2	.	.
COc1ccc(NC(=S)N2CCN(Cc3cccc(F)c3)CC2)c(OC)c1	5.7	4.4	-1.2	2.7	8.6	1.6	.	.
CC(=O)Nc1ccc(NC(=O)CSc2nnc(C)n2-c2ccccc2)cc1	-5.9	-2.2	4.8	1.1	59.8*	-2.4	-1.4	-2.6
CCOc1ccc(OCCN2C(=O)c3ccccc3C2=O)cc1	-2.7	-0.2	-7.0	0.6	-5.3	3.3	.	.
COC(=O)c1cc(C(c2ccccc2O)C2CCC(C)(C)O2)n2ccccc12 (stereo not drawn)	7.7	.	.	.	.	-0.1	.	.
CC(O)c1nc2ccccc2n1Cc1ccccc1 (stereo not drawn)	0.1	-1.4	6.3	-1.0	54.3*	-2.0	-3.3	-6.2
O=C(Nc1cc(Cl)ccc1Oc1ccccc1)c1ccc(F)cc1	-5.6	2.6	-9.9	4.7	61.2*	1.7	-8.3	-9.8
CCOc1cc2[nH]c(=S)n(CCOC)c(=O)c2cc1OCC	-1.6	-1.7	-2.6	6.3	0.4	0.0	.	.
O=C1c2ccccc2C(=O)N1Nc1ccccc1	4.3	-1.8	0.3	0.5	5.3	1.1	.	.
O=C(NCCCN1CCCC1=O)c1cc(=O)c2ccccc2o1	-4.0	2.2	2.0	2.2	74.0*	-2.1	3.9	0.9
O=C(Cn1c(=O)[nH]c2ccccc2c1=O)Nc1ccc2c(c1)OCCO2	1.8	-1.1	-2.7	12.5	6.4	0.4	-2.0	-9.7
O=C(NCc1ccccc1)OCCN1C(=O)CCC12CCC(c1ccc(Cl)cc1)CC2 (stereo not drawn)	-4.0	.	.	.	.	-0.9	.	.
Cc1cc(NC(=O)COC(=O)C2CSC3(C)CCC(=O)N23)ccc1Br (stereo not drawn)	-0.4	-1.4	-2.3	0.1	-7.8	-3.4	-8.8	4.7
O=C(OCCN1CCN(C2CN(Cc3cn(Cc4ccccc4Cl)nn3)S(=O)(=O)C2)CC1)c1cc2ccccc2o1 (stereo not drawn)	4.5	.	.	.	.	5.6	.	.
COc1ccccc1CN(Cc1cccnc1)S(=O)(=O)c1ccc(-n2cnnn2)c(OC)c1	1.7	0.8	7.2	-0.5	3.9	1.7	.	.
SMILES	MBD2 inh	Rin1 Abl inh	ABHD5-PLIN5 inh	Beta2AR agonist	Arrestin-AP2 inh	UHRF1 binding	Arr AP2 CP1	GST-FITC bead
Cc1ccc(-c2c(NC(=O)Nc3ccccc3)nc3ncccn23)cc1	-6.4	.	.	.	.	-2.9	.	.
O=C(Nc1ccc(Br)cc1)c1cccc2c1C(=O)N(C1CCCCC1)C2	-4.2	-4.2	3.8	0.7	10.8	-1.1	.	.
CCOC(=O)C1(C)C=C(Nc2ccc(OC)cc2)C(=O)N1c1ccc(OC)cc1 (stereo not drawn)	-5.8	-2.0	1.7	-7.4	3.0	-3.6	.	.
COc1ccc(-c2nc(CS(=O)CC(=O)NC3CCC(C)CC3)c(C)o2)cc1OC (stereo not drawn)	-6.4	5.3	5.6	15.1	54.5*	-1.1	-10.7	0.1
C[C@H]1[C@@H](OC(=O)Nc2cc(Cl)ccc2Cl)CC[C@@]23CCCN2C(=O)CCC[C@@H]13	-5.0	.	.	.	.	1.6	.	.
CCN(CC(=O)Nc1ccc(NC(C)=O)cc1)C(=O)CCCc1c[nH]c2ccccc12	-1.0	1.7	4.5	1.9	62.1*	-2.2	-3.8	-5.4
CCOC(=O)[C@]12CCCCC/C=C\1N(Cc1ccc(OC)cc1)C(=O)[C@H]2CC(=O)NCCC(C)C	1.7	.	.	.	.	-1.4	.	.
COc1ccc(-c2cc(C(F)F)n3ncc(C(=O)N4CCCc5ccccc54)c3n2)cc1	2.0	0.0	-1.7	-5.4	105.5*	5.7	8.2	65.5*
O=C(O)CN1C(=O)NC2NC(=O)NC21 (stereo not drawn)	-3.8	1.0	-3.6	6.1	6.2	1.4	.	.
COc1ccc(/C=C/C(=O)OCC(=O)NC2CCCC(C)C2C)c(OC)c1 (stereo not drawn)	-2.0	2.6	8.9	0.1	64.0*	-2.0	2.7	-6.0
O=C(NC(=S)Nc1ccc(N2CCOCC2)cc1)c1cccs1	-1.4	-0.2	1.1	-1.5	59.8*	3.9	-3.8	3.3
CCN(C(=O)Cn1cc(C(=O)C(=O)N2CCOCC2)c2ccccc21)c1ccccc1	-0.8	2.2	2.0	5.7	66.0*	0.6	-7.9	1.2
COc1ccccc1N1CCN(C(=O)CSc2ncnc3scc(-c4ccccc4)c23)CC1	-1.6	0.8	7.0	6.6	60.3*	-3.6	4.5	1.9
Cc1ccccc1-c1nc(-c2ccc(NC(=O)c3cccs3)cc2)no1	-2.6	1.4	0.2	0.2	7.3	-0.5	.	.
O=C(CN(Cc1ccccc1)S(=O)(=O)c1ccc(F)cc1)NCCC1=CCCCC1	2.3	2.8	-0.3	-1.5	-5.7	4.2	.	.
O=C1C(Cl)=C(N2CCC(C(=O)O)CC2)C(=O)c2ccccc21	.	-3.8	-22.0	7.1	26.5	.	.	.
